Measured values reported in ChEMBL document CHEMBL4138312 (J Med Chem, 2018).

Experiments:
[1] = Volume of distribution at steady state in CD1 mouse at 3 mg/kg, iv by LC/MS/MS analysis; assay type: ADME, organism-based; conditions: in vivo, read-out: Vdss
How it was run: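 Mouse pharmacokinetics after a single iv dose of 3 mg/kg in 10% HPbCD + 5% dextrose in WFI at pH 4. Plasma clearance, half-life and steady-state volume of distribution were derived.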

[2] = Half life in CD1 mouse at 10 mg/kg, po administered via gavage by LC/MS/MS analysis; assay type: ADME, organism-based; conditions: in vivo
How it was run: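 Mouse pharmacokinetics after oral dosing at 10 or 50 mg/kg. The 10 mg/kg dose was given in 10% HPbCD + 5% dextrose in WFI at pH 4. The 50 mg/kg dose was given in 5% SBECD in WFI at pH 2. Plasma exposure (AUC), half-life and oral bioavailability were derived.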

[3] = target: T1, Tyrosine-protein kinase JAK3 (Homo sapiens) (UniProt P52333); test: Inhibition of recombinant human GST-tagged JAK3 (781 to 1124 residues) expressed in baculovirus at 1 uM
T1 sequence (whole entry): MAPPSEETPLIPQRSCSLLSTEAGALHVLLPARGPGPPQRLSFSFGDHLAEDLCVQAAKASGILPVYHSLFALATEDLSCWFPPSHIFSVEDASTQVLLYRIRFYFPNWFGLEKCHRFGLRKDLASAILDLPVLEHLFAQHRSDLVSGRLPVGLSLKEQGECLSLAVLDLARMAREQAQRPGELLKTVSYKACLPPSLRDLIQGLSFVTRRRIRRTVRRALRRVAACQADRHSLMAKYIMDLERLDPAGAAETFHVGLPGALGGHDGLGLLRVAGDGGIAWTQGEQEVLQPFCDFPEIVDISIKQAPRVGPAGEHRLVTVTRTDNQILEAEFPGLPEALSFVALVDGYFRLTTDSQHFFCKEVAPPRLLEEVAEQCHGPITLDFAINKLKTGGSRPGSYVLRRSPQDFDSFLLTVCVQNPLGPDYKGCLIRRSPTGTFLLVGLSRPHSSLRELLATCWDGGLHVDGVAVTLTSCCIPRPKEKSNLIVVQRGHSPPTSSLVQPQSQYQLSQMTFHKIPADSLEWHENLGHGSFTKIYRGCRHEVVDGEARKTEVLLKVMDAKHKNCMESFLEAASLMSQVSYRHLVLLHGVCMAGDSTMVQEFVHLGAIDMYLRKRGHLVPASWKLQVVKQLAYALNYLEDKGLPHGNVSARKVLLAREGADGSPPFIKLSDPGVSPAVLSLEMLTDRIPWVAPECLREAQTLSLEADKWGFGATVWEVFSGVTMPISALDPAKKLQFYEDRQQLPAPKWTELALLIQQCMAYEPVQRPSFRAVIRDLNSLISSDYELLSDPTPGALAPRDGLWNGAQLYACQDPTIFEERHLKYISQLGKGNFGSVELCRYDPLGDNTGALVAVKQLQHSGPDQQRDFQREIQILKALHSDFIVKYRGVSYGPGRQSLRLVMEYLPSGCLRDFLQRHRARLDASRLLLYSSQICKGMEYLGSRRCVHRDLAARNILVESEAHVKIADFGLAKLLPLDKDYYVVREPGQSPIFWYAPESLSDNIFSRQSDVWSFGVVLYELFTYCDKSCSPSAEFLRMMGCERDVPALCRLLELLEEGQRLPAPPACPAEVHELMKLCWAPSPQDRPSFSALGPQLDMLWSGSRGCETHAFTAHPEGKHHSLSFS
How it was run: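 Single-concentration screen at 1 μM across a panel of 386 kinases to profile broad kinase selectivity.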

Vd [1]: 10.3 L/kg
half-life [2]: 4.7 h
inhibition [3]: 46%
Compound: CC[C@@H](C)Nc1nc(Nc2cc(N3C[C@@H]4C[C@H]3CN4C)cnc2F)ncc1C
